Results on 3 molecules are retold here after ChEMBL document CHEMBL4024777, “Discovery of LY3104607: A Potent and Selective G Protein-Coupled Receptor 40 (GPR40) Agonist with Optimized Pharmacokinetic Properties to Support Once Daily Oral Treatment in Patients with Type 2 Diabetes Mellitus” (J Med Chem, 2018).

In brackets after ≈: the same amount, converted by molar mass. Activity calls are given as the source filed them. No cut-off for these calls is given here. Some results are limits rather than exact numbers.

The Vd is a proportionality between amount in the body and measured concentration, not a real space. For orientation: solubility means the concentration that dissolves in the medium under given conditions. A lower solubility goes with little dissolved substance. In general, clearance refers to the volume of plasma or blood freed of the substance per unit of time. A word on the pKa: it is the negative logarithm of the acid dissociation constant. Read a low pKa as a stronger acid or weaker base. For orientation: logP means a log measure of how a compound divides between an organic and an aqueous phase. A lower logP goes with a more hydrophilic compound. As a reminder, the EC50 is the concentration at which the effect is half-maximal. As usually defined, the Ki is the equilibrium dissociation constant of an inhibitor or competing ligand from its target.

Series [1] in a line: Drug metabolism in dog hepatocytes assessed as oxidation. Format: ADME, cell-based, Canis lupus familiaris, Hepatocyte.
Series [2] deals with Rattus norvegicus. The experiment in a line: Antidiabetic activity in Zucker fa/fa rat assessed as reduction in blood glucose AUC at 1 mg/kg, po administered for 1 day followed by OGTT at 1 hr after compound dosing and measured 60 mins post glucose challenge by oral glucose tolerance test. Format: functional, organism-based.
The target of series [3] is T1, Free fatty acid receptor 1 (Homo sapiens, UniProt O14842). The experiment in a line: Agonist activity at human GPR40 receptor expressed in HEK293 cells assessed as increase in intracellular calcium flux after 2.5 hrs measured over 3 mins by calcium 4 dye-based FLIPR assay relative to linoleic acid. Format: functional, cell-based. In outline:
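Human GPR40 calcium flux was read on FLIPR. Percent stimulation is expressed against the response to 100 uM linoleic acid.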
A general note: A change in cytosolic calcium serves as a functional read-out for many receptors and channels.

Series [4] in a line: Intrinsic clearance in human microsomes. In kind it is ADME, Microsome.
Series [5] is described as follows: Drug metabolism in mouse hepatocytes assessed as O-dealkylation. Format: ADME, cell-based, Hepatocyte.
The nature of series [6]: Metabolic stability in rat microsomes assessed as compound metabolized after 30 mins. Format: ADME, Microsome. As to conditions: read-out: Drug metabolism. In outline:
(§1)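 Compound incubated 30 min with liver microsomes from mouse, rat, dog or human. Percent of compound metabolized recorded, as mean (SEM, n).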

Series [7] in a line: Drug metabolism in mouse hepatocytes assessed as oxidation. Format: ADME, cell-based, Hepatocyte.
The nature of series [8]: Drug metabolism in mouse hepatocytes assessed as glucuronidation. Format: ADME, cell-based, Hepatocyte.
In series [9] the test system is Rattus norvegicus. The experiment in a line: Antidiabetic activity in po dosed Zucker fa/fa rat assessed as reduction in blood glucose AUC administered daily for 21 days followed by OGTT at 1 hr after compound dosing and measured 60 mins post glucose challenge by oral glucose tolerance test. Format: functional.
Series [10] in a line: Drug metabolism in dog hepatocytes assessed as O-dealkylation. Format: ADME, cell-based, Canis lupus familiaris, Hepatocyte.
A short description of series [11]: Volume of distribution in type 2 diabetes patient. In kind it is ADME. As to conditions: human, in vivo.
Series [12] can be described thus: Aqueous solubility of the compound at pH 7.4. In kind it is physicochemical. In outline:
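Solubility was measured by DMSO/aqueous precipitation at pH 7.4 and reported as the last soluble concentration.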

Series [13] is described as follows: Drug metabolism in dog hepatocytes assessed as glucuronidation. In kind it is ADME, cell-based, Canis lupus familiaris, Hepatocyte.
Series [14] can be described thus: Drug metabolism in rat hepatocytes assessed as O-dealkylation. In kind it is ADME, cell-based, Hepatocyte.
A short description of series [15]: Drug metabolism in rat hepatocytes assessed as glucuronidation. In kind it is ADME, cell-based, Hepatocyte.
Series [16] in a line: Clearance in type 2 diabetes patient. Format: ADME. Particulars: human, in vivo.
Series [17] in a line: Metabolic stability in dog microsomes assessed as compound metabolized after 30 mins. In kind it is ADME, Canis lupus familiaris, Microsome. Particulars: read-out: Drug metabolism. In outline: as §1
The nature of series [18]: Drug metabolism in rat hepatocytes assessed as oxidation. In kind it is ADME, cell-based, Hepatocyte.
A short description of series [19]: Dissociation constant, pKa of the compound. In kind it is physicochemical.
Series [20] in a line: Lipophilicity, log P of the compound. Format: physicochemical. As to conditions: octanol/water.
A short description of series [21]: Drug metabolism in dog hepatocytes assessed as N-dealkylation. In kind it is ADME, cell-based, Canis lupus familiaris, Hepatocyte.
In series [22] the target is T1, Free fatty acid receptor 1. The experiment in a line: Agonist activity at human GPR40 receptor expressed in HEK293 cells assessed as increase in intracellular calcium flux after 2.5 hrs measured over 3 mins by calcium 4 dye-based FLIPR assay. Format: functional, cell-based. In outline: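 Calcium flux was read by FLIPR in cells carrying recombinant human GPR40. Percent stimulation is relative to the response to 100 µM linoleic acid. EC50 is reported with SEM and n.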

The target in series [23] is T1, Free fatty acid receptor 1. The experiment in a line: Competitive displacement of [3H]-TAK-875 from full length human recombinant GPR40 expressed in HEK293 cell membranes after 2 hrs by scintillation counting. In outline: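 Binding was measured as competitive inhibition of [3H]-TAK875 (fasiglifam) binding to membranes from cells overexpressing recombinant human GPR40. Ki is reported with SEM and n.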
In general terms: Loss of bound radioactivity is the signal in a displacement assay; it reports binding, not function.

Series [24] is described as follows: Intrinsic clearance in human hepatocytes. In kind it is ADME, cell-based, Hepatocyte.
Series [25] in a line: Metabolic stability in mouse microsomes assessed as compound metabolized after 30 mins. Particulars: read-out: Drug metabolism. Format: ADME, Microsome. The method, boiled down:
as §1

Series [26] can be described thus: Drug metabolism in mouse hepatocytes assessed as N-dealkylation. In kind it is ADME, cell-based, Hepatocyte.
Series [27] can be described thus: Metabolic stability in human microsomes assessed as compound metabolized after 30 mins. Format: ADME, Microsome. Particulars: read-out: Drug metabolism. In outline:
as §1

The nature of series [28]: Drug metabolism in rat hepatocytes assessed as N-dealkylation. In kind it is ADME, cell-based, Hepatocyte.
Series [29] can be described thus: Drug metabolism in mouse hepatocytes assessed as desmethylation. Format: ADME, cell-based, Hepatocyte.
Series [30] can be described thus: Drug metabolism in dog hepatocytes assessed as desmethylation. Format: ADME, cell-based, Canis lupus familiaris, Hepatocyte.
Series [31] in a line: Drug metabolism in rat hepatocytes assessed as desmethylation. Format: ADME, cell-based, Hepatocyte.

T1 sequence (O14842 whole entry): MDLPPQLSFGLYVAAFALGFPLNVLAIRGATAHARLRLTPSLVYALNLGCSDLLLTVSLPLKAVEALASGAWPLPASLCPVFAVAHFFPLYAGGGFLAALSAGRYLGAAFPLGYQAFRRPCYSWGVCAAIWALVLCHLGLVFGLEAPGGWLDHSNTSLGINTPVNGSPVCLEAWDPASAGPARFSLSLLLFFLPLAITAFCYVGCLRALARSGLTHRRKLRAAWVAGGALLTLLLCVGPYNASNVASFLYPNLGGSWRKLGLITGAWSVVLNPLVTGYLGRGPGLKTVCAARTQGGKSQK

Turning to `CC#C[C@@H](CC(=O)O)c1ccc(OCc2ccc(CN3CCC4(C=Cc5ccccc54)CC3)cc2)cc1` [LY2881835], the Drug metabolism result in series [1], in series [5], in [7], in [8], in series [10] and in [13] was “Metabolite_Detected” throughout. In addition, the Drug metabolism entry in series [14], in series [15] and in [18] was “Metabolite_Detected” throughout. In [2], the result was Active. The %max in [3] worked out at 62%. Further, in series [4], the K stood at 0.033 h⁻¹. Also, the metabolised at 0.5 h is 64% in [6] and 65% in series [17]. Moreover, the ED90 in series [9] turned out to be 1 mg/kg. Besides, the Vd in [11] is 111 L. The solubility in series [12] fell in the range of 61 to 80 µM (≈ 30 to 39.3 µg/mL). The molecule also had a clearance in [16] of 183 mL/min. Further, in series [19], the pKa was in the range of 4.1 to 8.1.

As for `CC#C[C@@H](CC(=O)O)c1ccc(OCc2ccc(N3CCC4(CCc5ccccc54)CC3)s2)cc1`, the logP in series [20] worked out at 5. Also, the Drug metabolism result in [1], in [21], in series [7], in series [8], in series [13] and in [15] was “Metabolite_Detected” throughout. Also, the Drug metabolism result in series [26], in series [18] and in series [28] was “Metabolite_Detected” each time. Also, the %max in series [3] was found to be 50%. Besides, the K in series [4] amounted to 0.109 h⁻¹; in series [24] it was 0.23 h⁻¹. Also, in [22], the EC50 stood at 8 nM. Also, in series [23], the Ki was determined as 8.2 nM. Also, the metabolised at 0.5 h in [6] is 98%; in series [25] it was 98%; in [17] it was 93%; in series [27], 44%. The ED90 in [9] amounted to 14.2 mg/kg. Besides, the Vd in series [11] fell in the range of 443 to 885 L. The solubility in [12] lay in the range of 70 to 89 µM (≈ 34 to 43.2 µg/mL). The clearance in [16] was in the range of 517 to 717 mL/min. The same molecule yielded a pKa in [19] of 3.4 to 7.9.

`CC#C[C@@H](CC(=O)O)c1ccc(OCc2ccc(CN3CCCc4cccc(OC)c43)s2)cc1`: the %max in [3] stood at 51%. Also, the values for the K in [4] and in series [24] were 0.0048 h⁻¹ and 0.17 h⁻¹, respectively. Moreover, the half-maximal effective concentration (EC50) in series [22] amounted to 3 nM. Further, the inhibition constant Ki in [23] was 27 nM. Also, the results for the metabolised at 0.5 h in series [6] and in series [17] were 62% and 18%, respectively. The Drug metabolism entry in [8], in series [13], in series [15], in series [29], in series [30] and in series [31] was “Metabolite_Detected” throughout. Also, the ED90 in [9] came out at 3.3 mg/kg. The distribution volume (Vd) in [11] lay within 244 to 358 L. Also, the solubility in series [12] is > 100 µM. For the same molecule, the clearance in series [16] lay in the range of 183 to 233 mL/min. In series [19], this molecule yielded a pKa of 3.4 to 6.
